Shown are actives, neighbours in structure and some others; about 3.1% of the full set was active somewhere.
CHO parental Ca = signal in parental CHO cells, OX1R antagonist counter-screen. AID 463079. 330,000 tested, 0.63% active. inhibition, % at 5.6 µM. parental CHO-K1, ATP-induced calcium, Fluo-8 fluorescence;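 active means inhibition above that plate's mean sample inhibition plus 3 SD, cut at about 26% in these data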;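 further: 0% = ATP-challenged DMSO wells and 100% = DMSO wells without ATP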
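Material: Parental CHO cells | Reagent: ATP | Compound dosing: Single nominal dose of 5.6 µM per compound | Detection: Intracellular calcium via Fluo-8 no-wash fluorescent dye | Read-out: % inhibition of ATP-induced calcium mobilization | Benchmarks: Low control ATP plus DMSO, high control DMSO only | Replicates: Singlicate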
GalR3 antagonist = human GalR3 antagonism; O60755; HEK293 GalR3-CNG cAMP membrane potential fluorescence; galR3 body fused to GalR1 C-terminus; inhibition, % at 3 µM; 360,000 tested, 0.44% active; AID 651719;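 active means inhibition above the screen-wide average plus 3 SD, cut at about 13% in these data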;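 further: forskolin and galanin both at EC90 stimulate the cells; cAMP rise reported by CNG channel membrane potential dye signal; 0% = forskolin plus galanin with DMSO and 100% = forskolin alone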
Target sequence (O60755 1-299 limits assumed): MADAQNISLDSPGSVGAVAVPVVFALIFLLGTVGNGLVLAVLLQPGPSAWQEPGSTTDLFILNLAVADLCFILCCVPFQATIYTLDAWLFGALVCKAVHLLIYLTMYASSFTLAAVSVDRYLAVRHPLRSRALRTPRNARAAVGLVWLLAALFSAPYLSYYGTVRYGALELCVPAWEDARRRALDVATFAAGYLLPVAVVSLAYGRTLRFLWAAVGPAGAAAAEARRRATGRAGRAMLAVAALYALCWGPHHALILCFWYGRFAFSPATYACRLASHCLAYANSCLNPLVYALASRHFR
OX1R antag-1 = OX1R (human) antagonism; O43613; AID 485270; 330,000 tested, 1.8% active; inhibition, % at 6.6 µM; OX1R-expressing cells, FRET antagonist read-out; in the data active means inhibition mostly above about 38%, no sharp cut-off; inactive means mostly below about 40%;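 further: 0% = agonist challenge alone and 100% = reference antagonist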
Target sequence (O43613 whole entry, looked up): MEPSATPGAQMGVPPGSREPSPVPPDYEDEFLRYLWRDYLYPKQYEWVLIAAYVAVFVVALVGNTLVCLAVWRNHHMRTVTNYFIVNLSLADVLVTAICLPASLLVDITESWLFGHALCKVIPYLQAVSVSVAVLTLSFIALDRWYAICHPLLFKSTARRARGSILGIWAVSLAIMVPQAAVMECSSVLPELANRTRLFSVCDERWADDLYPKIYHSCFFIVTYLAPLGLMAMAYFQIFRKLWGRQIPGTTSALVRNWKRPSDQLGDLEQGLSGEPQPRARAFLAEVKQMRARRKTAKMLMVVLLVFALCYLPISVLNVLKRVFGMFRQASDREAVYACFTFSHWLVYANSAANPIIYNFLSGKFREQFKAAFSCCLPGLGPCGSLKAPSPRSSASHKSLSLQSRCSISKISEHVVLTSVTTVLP
OX1R antag-2 = blocks the human orexin 1 receptor | inhibition, % at 5 µM | 330,000 tested, 0.43% active | CHO/OX1R cells, Fluo-8 calcium fluorescence, orexin A | O43613 | AID 434989;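 active means inhibition above its plate's threshold, mean inhibition of all tested compounds on the plate plus 3 SD, cut at about 37% in these data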;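 further: 0% = orexin A challenge wells and 100% = SB-334867-A antagonist wells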
GPR7 antagonist = blocks human GPR7 receptor signaling | P48145 | GPR7-expressing cells, fluorescence antagonist assay | inhibition, % at 4.4 µM | 290,000 tested, 1.1% active | AID 1861; in the data active means inhibition above about 16%, passing the limit was not always enough;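 further: cells stimulated with the agonist NPW; 0% = agonist with vehicle and 100% = vehicle without agonist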
GPR7 antag cf = confirmation of human GPR7 antagonists | shares compounds with GPR7 antagonist | 2,400 tested, 52% active | inhibition, % at 4.4 µM | GPR7-expressing cells, calcium fluorescence antagonist mode; in the data active means inhibition above about 24%;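 further: stimulated with the GPR7 agonist NPW; 0% = agonist plus vehicle and 100% = vehicle alone without agonist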
MCHR1 antagonist = counter-screen for GPR7 antagonists: antagonists of human MCHR1; MCHR1-expressing cells, fluorescence antagonist assay; inhibition, % at 4.4 µM; 2,400 tested, 62% active; shares compounds with GPR7 antagonist; in the data active means inhibition above about 22%;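 further: 0% = vehicle with agonist and 100% = vehicle without agonist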
The depositor's hits bear a star; . = no result shown.

SMILES | CHO parental Ca | GalR3 antagonist | OX1R antag-1 | OX1R antag-2 | GPR7 antagonist | GPR7 antag cf | MCHR1 antagonist
O=C(CCN1C(=O)COc2ccccc21)NCc1cccnc1 | -13.7 | -4.6 | 1.9 | 1.6 | 28.5* | -4.4 | 20.6
COc1ccc(NC(=O)C(C)Oc2ccc(/C(C)=N\O)cc2)cc1 (configuration not stated) | 5.7 | -0.9 | 5.7 | 7.0 | 41.9* | 43.4* | 34.1*
Clc1cccc(CN2CCN(c3nc4nonc4nc3NC3CC3)CC2)c1 | -5.3 | -4.7 | 12.7 | -26.6 | 27.2* | 9.4 | 4.8
CC(C)c1ccc(NC2CCCN(C(=O)CC3CCCC3)C2)cc1 (configuration not stated) | -7.7 | -9.9 | 3.2 | 19.0 | 35.2* | 30.2* | 26.9*
COc1ccc(-n2[nH]c3c(cnc4ccccc43)c2=O)cc1 | . | -5.8 | . | . | . | . | .
CC1(C)OCC(CNC(=O)c2[nH]c(C(F)(F)F)nc2-c2ccccc2)O1 (configuration not stated) | . | -4.7 | . | . | . | . | .
CCOC(=O)C1CSCCS(=O)(=O)N1Cc1ccccc1F (configuration not stated) | . | -4.1 | . | . | . | . | .
COc1ccc(CCNC(=O)COc2cc(C)cc3oc(=O)cc(C)c23)cc1 | -1.6 | -6.4 | -2.2 | -12.2 | 26.0* | 5.3 | 18.5
CCOC(=O)C1=CCN(S(=O)(=O)c2ccc(Cl)cc2)C1c1ccccc1 (configuration not stated) | . | -5.9 | . | . | . | . | .
O=NN(CCc1ccncc1)c1ccc(OCc2ccccc2)cc1 | 62.0* | 2.8 | 52.7 | 38.3* | 24.8* | 49.6* | 43.3*
C[n+]1cn(CC(O)COCc2ccccc2)c2ccccc21 (configuration not stated) | 0.4 | -5.2 | 6.6 | -6.1 | 0.3 | . | .
CCn1c(CNc2ccc(Cl)cc2)nnc1SCc1ccc(Cl)cc1 | -11.0 | -5.4 | 13.9 | 14.6 | 34.4* | 40.8* | 45.1*
C[C@@H]1ON(C)[C@H]2C[C@H]3c4[nH]c5c(-c6ccc7c(c6)OCO7)cccc5c4CCN3C(=O)[C@@H]12 | . | -6.2 | . | . | . | . | .
N#Cc1ccc(OCC(=O)Nc2ccncc2)cc1 | 2.9 | -7.7 | 1.7 | 6.7 | -11.8 | . | .
Cc1cc(C=O)c(C)n1-c1ccc(Oc2ccc([N+](=O)[O-])cn2)cc1 | -5.4 | -5.7 | 33.8 | -9.1 | 26.7* | 35.9* | 52.5*
CCC1CCCCN1C(=O)c1sc2nc(C)nc(N(CC)CC)c2c1C (configuration not stated) | -13.8 | -2.0 | 12.6 | -39.0 | 24.9* | 21.0 | 19.4
CCOc1ccc(NC(=O)CSc2nc3ccccc3nc2N2CCOCC2)cc1 | -11.1 | . | 8.6 | -10.2 | 11.9 | . | .
Clc1ccc(N(CC2CO2)CC2CO2)cc1 (configuration not stated) | . | -5.4 | . | . | . | . | .
COc1ccccc1NS(=O)(=O)c1cc(N/C(=N/S(=O)(=O)c2ccccc2)c2ccc(F)cc2)ccc1Cl | . | -0.6 | . | . | . | . | .
CC(C)CN(C(=O)c1ccco1)C1CCS(=O)(=O)C1 (configuration not stated) | -2.2 | -0.6 | 14.3 | 8.8 | . | . | .
Cc1cc(NC2CCCCC2)nc(NCc2ccccc2)n1 | 35.6* | -6.4 | 19.4 | -6.4 | 23.9* | 50.8* | 80.7*
CCCCC(=O)Nc1ncc(S(=O)(=O)c2ccc([N+](=O)[O-])cc2)s1 | 0.1 | 0.5 | 11.4 | 4.7 | 35.4* | 25.9* | 24.6*
O=C1CC2c3cc(-c4cc5ccccc5o4)ccc3CCN2C(=O)CN1Cc1ccccc1 (configuration not stated) | . | 8.7 | . | . | . | . | .
O=C(CCCN1C(=O)C(c2ccccc2)Oc2cccnc21)Nc1ccccc1Cl (configuration not stated) | -28.5 | -1.1 | 17.9 | -30.9 | 3.1 | . | .
Cc1nc(NCC2CCCO2)c2nnn(Cc3ccccc3)c2n1 (configuration not stated) | -13.3 | -7.3 | 3.3 | 0.6 | -8.0 | . | .
SMILES | CHO parental Ca | GalR3 antagonist | OX1R antag-1 | OX1R antag-2 | GPR7 antagonist | GPR7 antag cf | MCHR1 antagonist
CC(Oc1ccc(Cl)cc1)C(=O)Nc1ccc(S(=O)(=O)Nc2nccs2)cc1 (configuration not stated) | 7.0 | -8.3 | -23.3 | 13.6 | 23.6* | 19.9 | 2.8
CCOC(=O)C1=C(C(=O)OCC)C2N(Cc3ccc(C#N)cc3)c3ccccc3[C@@]23C[C@@H](C(=O)OC)N(S(=O)(=O)c2ccc(C)cc2)C3=N1 (some centres not stated) | . | 7.8 | . | . | . | . | .
Cc1ccc2nc(CN(C)C(=O)[C@@H](Cc3ccccc3)NC(=O)[C@H]3O[C@@H](n4cnc(C(N)=O)n4)[C@H](O)[C@@H]3O)[nH]c2c1 | . | -2.2 | . | . | . | . | .
Cc1cc(C)c2c(N)c(C(=O)NNC(=O)c3ccccc3)sc2n1 | -19.6 | 2.7 | 54.0 | -21.9 | 14.0 | . | .
COc1cccc(CNC(=O)C2=Cc3cccc(OC)c3OC2)c1 | -14.3 | 5.1 | 5.8 | -38.7 | 33.5* | 3.6 | 20.9
O=C(Cn1ccccc1=S)c1ccc(Cl)c(Cl)c1 | -16.0 | -1.0 | -2.6 | 2.9 | . | . | .
O=C(C1CCC(=O)N(C2CC2)C1)N1CCC(Oc2cccc(C(F)(F)F)c2)CC1 (configuration not stated) | . | -1.1 | . | . | -9.0 | . | .
O=C(c1ccco1)N1CCN(S(=O)(=O)c2ccc(S(=O)(=O)NC3CCCCC3)cc2)CC1 | -15.3 | -1.1 | 22.2 | -21.1 | . | . | 10.0
Brc1cccc(OCCn2ccnc2)c1 | -8.3 | 3.1 | 24.2 | -11.6 | 23.6* | 8.7 | 1.6
O=C(c1cc(-c2ccccc2Cl)on1)N1CCCC1 | -6.5 | -10.5 | 16.3 | -24.9 | 26.8* | 17.2 | 7.3
O=C(Oc1cccc(NC(=O)c2ccccc2Cl)c1)c1ccc([N+](=O)[O-])cc1 | 3.2 | -7.0 | 36.0 | -10.8 | 34.7* | 43.3* | 55.6*
COc1cc(C2C(Oc3ccccc3C)C(=O)N2Cc2ccc(F)cc2)cc(OC)c1OC (configuration not stated) | -26.1 | -3.0 | 39.4 | -20.6 | 22.8* | 16.4 | 22.7*
COc1ccc(N(C(=O)C2CCCCC2)S(=O)(=O)c2cccc3cccnc23)cc1 | -3.7 | -9.0 | 11.4 | -35.4 | 21.5* | 0.9 | 11.8
CN(CCO)c1cc(N2CCCCC2)c2nonc2c1[N+](=O)[O-] | -6.9 | 7.3 | 46.9 | -5.4 | -9.2 | . | .
CC1CCCN(C(=O)Nc2ccc([N+](=O)[O-])cc2)C1 (configuration not stated) | . | -7.7 | . | . | . | . | .
COC(=O)CCS(=O)(=O)c1nc(-c2ccccc2)cc(C(F)(F)F)n1 | 6.5 | . | 19.2 | -1.7 | 15.3 | . | .
C[C@]1(CC/C(=C/CO)CO)[C@H](C=O)CC[C@@]23COC(=O)C2=CCC[C@@H]31 | . | -4.5 | . | . | . | . | .
O=C(CSC1CCc2ccccc21)NN=Cc1ccco1 (configuration not stated) | . | -1.2 | . | . | . | . | .
Cc1ccc(C(=O)COC(=O)[C@@H](NC(=O)c2ccco2)C(C)C)s1 | -4.2 | -7.3 | 10.8 | -17.7 | . | . | .
S=C(NCCN(C1CCCCC1)C1CCCC1)Nc1cccc(Cl)c1 | -0.4 | -8.2 | 11.8 | -5.1 | 54.9* | 60.2* | 68.6*
O=S(=O)(c1ccc(Cl)cc1)N(Cc1ccccn1)Cc1ccccn1 | -18.6 | -1.4 | -2.0 | -20.7 | 36.0* | -2.9 | -2.3

Assay outcomes deposited in PubChem by The Scripps Research Institute Molecular Screening Center.
